The values below come from ChEMBL document CHEMBL2401718, “Structure-cytotoxic activity relationship of 3-arylideneflavanone and chromanone (E,Z isomers) and 3-arylflavones” (Bioorg Med Chem Lett, 2013).

One may read the logP as the decadic logarithm of the partition coefficient of the neutral form, usually between octanol and water. Read a high logP as a more lipophilic compound. What is called IC50 is the concentration needed to halve the response being measured. Low values mean greater potency in that assay, high ones weaker potency in that assay.

Some results are limits rather than exact numbers.

Data set [1] is described as follows: Lipophilicity, log P of the compound by HPLC analysis. The data set is classed as physicochemical.
Another data set has as its system HUVEC. Nature of the data set: Cytotoxicity against HUVEC after 46 hrs by MTT assay. The data set is classed as cell-based. To be noted: Homo sapiens. An outline of the steps:
(§1)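 MTT read-out of survival in cells treated with test compound and compared with untreated control cells. IC50 is the concentration that lowers the surviving cell fraction to 50% of control. Values are means (μM) ± standard deviation from 3 experiments, each run in quintuple. Cancer-line IC50s were compared with normal-cell (HUVEC) IC50s by unpaired t-test.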
A general note: Formazan colour is commonly taken as a measure of viable cells.

Another data set deals with NALM-6. As to the kind of experiment: Cytotoxicity against human NALM6 cells after 46 hrs by MTT assay. It is filed as functional, cell-based. Particulars: NALM-6, 46 h. The method, boiled down:
as §1

A further data set deals with WM-115. Nature of the data set: Cytotoxicity against human WM115 cells after 46 hrs by MTT assay. It is filed as functional, cell-based. To be noted: WM-115, 46 h. The method, boiled down:
as §1

The test system of the next data set is HL-60. Nature of the data set: Cytotoxicity against human HL60 cells after 46 hrs by MTT assay. To be noted: HL-60, 46 h. It is filed as functional, cell-based. The method, boiled down: as §1

`O=C1/C(=C/c2ccncc2)C(c2ccccc2)Oc2ccccc21` (stereo unspecified) gave a logP in data set [1] of 2.98. Further, the IC50 was 5.77 µM with HUVEC, 1.6 µM with NALM-6, 6.3 µM in the data set with WM-115 and 0.9 µM in the data set on HL-60.
In data set [1], `O=C1/C(=C\c2ccncc2)C(c2ccccc2)Oc2ccccc21` (stereo unspecified) had a lipophilicity (logP) of 2.85. Further, the IC50 in the data set with HUVEC came to 5.14 µM; in the data set with NALM-6, 0.7 µM; in the data set with WM-115 it was 4.6 µM; in the data set with HL-60, 1.1 µM.
`O=C1/C(=C/c2ccc(O)cc2)COc2ccccc21` displayed a logP in data set [1] of 3.1. Moreover, the IC50 worked out at 32.3 µM in the data set on NALM-6, 69 µM in the data set with WM-115 and 5.7 µM in the data set on HL-60.
As for `O=C1/C(=C/c2ccccc2)COc2ccccc21`, in data set [1], the logP came to 3.07. The IC50 in the data set with NALM-6 was determined as 6.2 µM; in the data set on WM-115 it was 53.7 µM; in the data set with HL-60, 5.4 µM.
The molecule `O=c1c(Cc2ccc(O)cc2)coc2ccccc12` had a logP in data set [1] of 3.33. Besides, the IC50 in the data set with NALM-6 is 49.8 µM; with WM-115, 57.2 µM; with HL-60 it was 46.7 µM.
For `O=C1/C(=C\c2ccccc2)C(c2ccccc2)Oc2ccccc21` (stereo unspecified), in that order: 3.9, above 1000 µM, 52.6 µM and 27.3 µM.
For `O=C1/C(=C/c2ccccc2)C(c2ccccc2)Oc2ccccc21` (stereo unspecified), in that order: 3.9, 29.5 µM, 59.4 µM and 33.3 µM.
The molecule `O=C1/C(=C\c2ccccc2)C(c2ccccc2)Oc2ccc(O)cc21` (stereo unspecified) showed a lipophilicity (logP) in data set [1] of 3.45. Further, the IC50 in the data set with NALM-6 came to 58.8 µM; with WM-115, 9.1 µM; in the data set with HL-60, 7.3 µM.
For `O=C1/C(=C/c2ccccc2)C(c2ccccc2)Oc2ccc(O)cc21` (stereo unspecified), the logP in data set [1] stood at 3.5. The IC50 in the data set on NALM-6 was found to be 8.7 µM; with WM-115, 44.5 µM; with HL-60, 5.8 µM.
For `Cc1ccc(/C=C2\C(=O)c3ccccc3OC2c2ccccc2)cc1` (stereo unspecified), in that order: 4.39, above 1000 µM, 57 µM and 40.8 µM.
For `Cc1ccc(/C=C2/C(=O)c3ccccc3OC2c2ccccc2)cc1` (stereo unspecified), in that order: 4.36, 51.4 µM, 60.1 µM and 40.9 µM.
For the molecule `O=C1/C(=C\c2ccc(Cl)cc2)C(c2ccccc2)Oc2ccccc21` (stereo unspecified), the logP in data set [1] was determined as 4.53. For the same molecule, the IC50 in the data set on NALM-6 is above 1000 µM; with WM-115, 27.4 µM; in the data set on HL-60, above 1000 µM.
Turning to `O=C1/C(=C/c2ccc(Cl)cc2)C(c2ccccc2)Oc2ccccc21` (stereo unspecified), in data set [1], the logP came to 4.46. Besides, the IC50 in the data set with NALM-6 worked out at 7.4 µM; in the data set on WM-115, 52 µM; in the data set on HL-60, 5.8 µM.
As for `O=C1/C(=C\c2ccc(Br)cc2)C(c2ccccc2)Oc2ccccc21` (stereo unspecified), the logP in data set [1] is 4.71. In addition, the IC50 with HUVEC is 29.1 µM; in the data set on NALM-6 it was above 1000 µM; in the data set with WM-115 it was 32.6 µM; in the data set on HL-60, above 1000 µM.
Molecule `O=C1/C(=C/c2ccc(Br)cc2)C(c2ccccc2)Oc2ccccc21` (stereo unspecified) yielded a logP in data set [1] of 4.46. Besides, the IC50 in the data set on HUVEC amounted to 7.23 µM; with NALM-6, 6.9 µM; in the data set with WM-115, 25.9 µM; in the data set with HL-60 it was 5.7 µM.
Turning to `O=C1/C(=C\c2ccccc2)COc2ccccc21`, the logP in data set [1] is 2.89. Further, the IC50 came out at 5.5 µM in the data set on NALM-6, 13.5 µM in the data set with WM-115 and 6.7 µM in the data set on HL-60.
Take `O=C1/C(=C\c2ccc(O)cc2)COc2ccccc21`: the logP in data set [1] came to 2.92. The concentration for half-maximal inhibition (IC50) in the data set on NALM-6 worked out at 466 µM; in the data set with WM-115, 12.1 µM; in the data set on HL-60, 6.5 µM.
Take `O=c1c(Cc2ccc([N+](=O)[O-])cc2)coc2ccccc12`: in data set [1], the logP amounted to 3.93. Also, the IC50 was determined as 5.4 µM in the data set on HUVEC, 5 µM in the data set with NALM-6, 6.1 µM in the data set on WM-115 and 2.4 µM in the data set with HL-60.
Consider `N#Cc1ccc(Cc2coc3ccccc3c2=O)cc1`, for which the log partition coefficient (logP) in data set [1] is 3.58. The IC50 came out at 4.8 µM in the data set with NALM-6, 6.3 µM in the data set on WM-115 and 3.8 µM with HL-60.
The molecule `O=c1c(Cc2ccc(F)cc2)coc2ccccc12` showed a logP in data set [1] of 4.02. Further, the IC50 is 8.2 µM in the data set with NALM-6, 53.2 µM in the data set on WM-115 and 19.1 µM in the data set with HL-60.
For `O=c1c(Cc2cccc(O)c2)coc2ccccc12`, in that order: 3.31, 7.3 µM, 17.6 µM and 6.3 µM.
On to `O=C1CCOc2ccccc21` [CHROMANONE], for which the figures for the IC50 with NALM-6, in the data set with WM-115 and with HL-60 were 674 µM, above 1000 µM and 677 µM, respectively.
As to `O=C1CC(c2ccccc2)Oc2ccccc21` (stereo unspecified) [FLAVANONE], the values for the IC50 in the data set on NALM-6, in the data set on WM-115 and in the data set on HL-60 were 57.6 µM, 71.2 µM and 51.1 µM, respectively.
For `O=C1C[C@@H](c2ccc(O)cc2)Oc2cc(O)cc(O)c21` [NARINGENIN], the IC50 in the data set with NALM-6 was determined as 426 µM; in the data set with WM-115, 525 µM; in the data set with HL-60, 414 µM.
For `O=c1c(O)c(-c2ccc(O)c(O)c2)oc2cc(O)cc(O)c12` [QUERCETIN], in that order: 77.1 µM, 178 µM and 58 µM.
